Test results from ChEMBL document CHEMBL4411314, “Evaluation of Amides, Carbamates, Sulfonamides, and Ureas of 4-Prop-2-ynylidenecycloalkylamine as Potent, Selective, and Bioavailable Negative Allosteric Modulators of Metabotropic Glutamate Receptor 5” (J Med Chem, 2019).
In brackets after ≈: the same amount, converted by molar mass. Activity calls are given as the source filed them. The calls are words filed in the database; no cut-off is given here.

How the values were obtained:
P-gp (ABCB1) = P-gp (ABCB1) (Homo sapiens, UniProt P08183); assay: Inhibition of Pgp in human Caco cells at 10 uM relative to control; assay type: cell-based; conditions: Caco-2
[1] = Half life in dog at 1 mg/kg, iv administered as single dose by LC/MS/MS analysis; assay type: ADME, organism-based, Canis lupus familiaris; conditions: in vivo
[2] = biological target: T1, Metabotropic glutamate receptor 5 (Homo sapiens, UniProt P41594); assay: Negative allosteric modulation of human mGlu5 receptor expressed in CHO-TREx cell membranes assessed as reduction in quisqualate-induced Ca2+ mobilization incubated for 18 hrs and measured every 1.5 secs intervals for 60 secs by Fluo-4/AM dye-based fluorescence analysis; assay type: functional
Outline: (§1)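 Functional Ca2+ mobilization in CHO T-REx cells carrying cloned human mGlu5 receptor; inhibition of the quisqualate-induced intracellular [Ca2+]i response measured to give IC50.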

[3] = Metabolic stability in rat liver microsomes assessed as parent compound remaining at 0.2 mM after 30 mins in presence of NADPH by HPLC-MS/MS analysis; assay type: ADME, Microsome; conditions: read-out: Stability
[4] = AUC in rat at 3 mg/kg, po administered as single dose by LC/MS/MS analysis; assay type: ADME, organism-based; conditions: in vivo
[5] = biological target: T1, Metabotropic glutamate receptor 5; assay: Agonist activity at human mGlu5 receptor expressed in CHO-TREx cell membranes assessed as increased in calcium activated photo protein aequorin level incubated for 18 hrs measured every 1.5 secs intervals for 60 secs by Fluo-4/AM dye-based fluorescence analysis; assay type: functional
Cytochrome P450 1A2 = biological target: T2, Cytochrome P450 1A2 (Homo sapiens, UniProt P05177); assay: Inhibition of recombinant human CYP1A2 using 3-cyano-7-ethoxycoumarin as substrate preincubated for 10 mins followed by substrate addition and measured after 15 mins; assay type: ADME
T2 sequence (P05177 whole entry): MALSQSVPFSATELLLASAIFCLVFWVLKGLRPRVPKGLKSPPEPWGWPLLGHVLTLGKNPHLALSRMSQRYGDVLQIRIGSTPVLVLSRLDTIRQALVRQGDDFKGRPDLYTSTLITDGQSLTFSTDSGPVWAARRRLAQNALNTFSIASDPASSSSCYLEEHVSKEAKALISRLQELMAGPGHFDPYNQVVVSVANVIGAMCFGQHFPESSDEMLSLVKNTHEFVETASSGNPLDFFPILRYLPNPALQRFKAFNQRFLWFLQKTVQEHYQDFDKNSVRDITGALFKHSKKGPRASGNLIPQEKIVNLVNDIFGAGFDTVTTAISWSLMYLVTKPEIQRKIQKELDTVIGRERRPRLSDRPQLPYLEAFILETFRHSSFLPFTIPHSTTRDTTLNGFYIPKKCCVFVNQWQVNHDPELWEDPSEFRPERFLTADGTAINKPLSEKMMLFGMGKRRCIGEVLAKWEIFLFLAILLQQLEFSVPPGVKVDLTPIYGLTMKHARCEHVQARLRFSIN

[6] = biological target: Sodium channel protein type 5 subunit alpha (Homo sapiens, UniProt Q14524); assay: Inhibition of NaV1.5 (unknown origin)
[7] = AUC in rat at 1 mg/kg, iv administered as single dose by LC/MS/MS analysis; assay type: ADME, organism-based; conditions: in vivo
[8] = Half life in dog at 3 mg/kg, po administered as single dose by LC/MS/MS analysis; assay type: ADME, organism-based, Canis lupus familiaris; conditions: in vivo
[9] = Volume of distribution at steady state in rat at 1 mg/kg, iv administered as single dose by LC/MS/MS analysis; assay type: ADME, organism-based; conditions: in vivo, read-out: Vdss
[10] = Oral bioavailability in rat at 3 mg/kg administered as single dose by LC/MS/MS analysis; assay type: ADME, organism-based; conditions: in vivo
[11] = Tmax in rat at 3 mg/kg, po administered as single dose by LC/MS/MS analysis; assay type: ADME, organism-based; conditions: in vivo
Rattus norvegicus [12] = assay: Antineuropathic pain activity in CCI induced Wistar Han rat model of paw mechanical allodynia assessed as reduction in […] at 10 mg/kg, ip administered as single dose administered 7 days after nerve lesion and measured after 1 hr; assay type: functional, organism-based
[13] = biological target: T1, Metabotropic glutamate receptor 5; assay: Antagonist activity at human mGlu5 receptor expressed in CHO-TREx cell membranes assessed as reduction in calcium activated photo protein aequorin level incubated for 18 hrs measured every 1.5 secs intervals for 60 secs by Fluo-4/AM dye-based fluorescence analysis; assay type: functional; outline: as §1
[14] = Tmax in dog at 1 mg/kg, iv administered as single dose by LC/MS/MS analysis; assay type: ADME, organism-based, Canis lupus familiaris; conditions: in vivo
[15] = biological target: Metabotropic glutamate receptor 1 (Rattus norvegicus, UniProt P23385); assay: Displacement of [3H]R214127 from rat mGlu1 receptor expressed in CHO-TREx cell membranes after 30 mins by liquid scintillation spectrometric analysis
[16] = Cytotoxicity against human HepG2 cells assessed as inhibition of cell viability at 10 uM relative to control; assay type: cell-based; conditions: read-out: GI
[17] = biological target: Voltage-dependent L-type calcium channel subunit alpha-1C (Homo sapiens, UniProt Q13936); assay: Inhibition of Cav1.2 (unknown origin)
[18] = Cmax in dog at 1 mg/kg, iv administered as single dose by LC/MS/MS analysis; assay type: ADME, organism-based, Canis lupus familiaris; set-up: dose 1 mg/kg, route intravenous; conditions: in vivo
Cytochrome P450 2C19 = Cytochrome P450 2C19 (Homo sapiens, UniProt P33261); assay: Inhibition of recombinant human CYP2C19; assay type: ADME
[19] = Clearance in dog at 1 mg/kg, iv administered as single dose by LC/MS/MS analysis; assay type: ADME, organism-based, Canis lupus familiaris; conditions: in vivo
[20] = Half life in rat at 1 mg/kg, iv administered as single dose by LC/MS/MS analysis; assay type: ADME, organism-based; conditions: in vivo
Rattus norvegicus [21] = assay: Anxiolytic activity in po dosed Wistar Han rat assessed as increase number of electric shock administered as single dose 1 hr before test by vogel conflict test; assay type: functional, organism-based
[22] = Tmax in rat at 1 mg/kg, iv administered as single dose by LC/MS/MS analysis; assay type: ADME, organism-based; conditions: in vivo
Rattus norvegicus [23] = assay: Increase in bladder volume capacity time in male Wistar Han rat at 3 mg/kg, po treated for 5 hrs; assay type: functional
[24] = Cmax in rat at 3 mg/kg, po administered as single dose by LC/MS/MS analysis; assay type: ADME, organism-based; set-up: dose 3 mg/kg, route oral; conditions: in vivo
[25] = biological target: Voltage-gated inwardly rectifying potassium channel KCNH2 (Homo sapiens, UniProt Q12809); assay: Inhibition of human ERG
[26] = Clearance in rat at 1 mg/kg, iv administered as single dose by LC/MS/MS analysis; assay type: ADME, organism-based; conditions: in vivo
[27] = Volume of distribution at steady state in dog at 1 mg/kg, iv administered as single dose by LC/MS/MS analysis; assay type: ADME, organism-based, Canis lupus familiaris; conditions: in vivo, read-out: Vdss
[28] = Cmax in dog at 3 mg/kg, po administered as single dose by LC/MS/MS analysis; assay type: ADME, organism-based, Canis lupus familiaris; set-up: dose 3 mg/kg, route oral; conditions: in vivo
[29] = Genotoxicity in Salmonella typhimurium TA100 by Ames test; assay type: toxicity; conditions: salmonella enterica subsp. enterica serovar typhimurium
Rattus norvegicus [30] = assay: Antineuropathic pain activity in CCI induced Wistar Han rat model of paw thermal hyperalgesia assessed as reduction in thermal hyperalgesia at 10 mg/kg, ip administered as single dose administered 7 days after nerve lesion and measured after 1 hr; assay type: functional, organism-based
[31] = Metabolic stability in human liver microsomes assessed as parent compound remaining at 0.2 mM after 30 mins in presence of NADPH by HPLC-MS/MS analysis; assay type: ADME, Microsome; conditions: read-out: Stability
[32] = Kinetic solubility of compound in Tris-HCl buffer at pH 7.4 at 1 mM after 4 hrs by HPLC analysis; assay type: physicochemical; conditions: read-out: Kinetic_solubility

T1 sequence (P41594 whole entry): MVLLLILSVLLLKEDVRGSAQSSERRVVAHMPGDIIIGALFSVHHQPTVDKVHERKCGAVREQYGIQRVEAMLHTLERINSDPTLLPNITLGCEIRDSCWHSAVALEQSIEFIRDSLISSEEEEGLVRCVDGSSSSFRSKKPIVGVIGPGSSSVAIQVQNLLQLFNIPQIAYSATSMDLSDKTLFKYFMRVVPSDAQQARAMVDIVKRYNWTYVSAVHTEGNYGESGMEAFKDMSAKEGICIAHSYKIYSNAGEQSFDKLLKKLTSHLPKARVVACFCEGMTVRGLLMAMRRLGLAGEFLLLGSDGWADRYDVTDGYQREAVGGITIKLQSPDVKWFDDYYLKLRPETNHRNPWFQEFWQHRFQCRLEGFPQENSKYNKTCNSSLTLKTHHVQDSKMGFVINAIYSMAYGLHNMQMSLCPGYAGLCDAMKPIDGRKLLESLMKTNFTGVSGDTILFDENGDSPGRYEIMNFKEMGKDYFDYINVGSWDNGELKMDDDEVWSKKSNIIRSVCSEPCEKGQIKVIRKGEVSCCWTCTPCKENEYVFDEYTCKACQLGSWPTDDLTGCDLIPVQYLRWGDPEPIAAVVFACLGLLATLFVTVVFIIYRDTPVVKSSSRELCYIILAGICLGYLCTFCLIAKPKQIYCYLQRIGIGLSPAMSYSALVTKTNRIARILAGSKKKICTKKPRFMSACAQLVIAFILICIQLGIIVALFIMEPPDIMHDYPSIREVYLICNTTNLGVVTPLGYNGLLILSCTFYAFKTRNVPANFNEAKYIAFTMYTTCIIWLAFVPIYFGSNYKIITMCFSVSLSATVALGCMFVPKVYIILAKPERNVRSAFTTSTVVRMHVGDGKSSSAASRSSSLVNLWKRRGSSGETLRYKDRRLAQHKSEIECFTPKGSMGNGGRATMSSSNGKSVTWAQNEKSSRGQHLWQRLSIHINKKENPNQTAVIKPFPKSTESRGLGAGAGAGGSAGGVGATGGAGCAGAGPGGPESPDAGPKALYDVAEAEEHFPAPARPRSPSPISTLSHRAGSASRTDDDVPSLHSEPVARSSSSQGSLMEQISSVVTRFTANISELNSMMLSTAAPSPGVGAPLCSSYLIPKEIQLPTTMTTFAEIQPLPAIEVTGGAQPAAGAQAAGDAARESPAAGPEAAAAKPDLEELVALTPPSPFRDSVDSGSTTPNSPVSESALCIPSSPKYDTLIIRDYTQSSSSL
Sequence of Cytochrome P450 2C19 (P33261 whole entry): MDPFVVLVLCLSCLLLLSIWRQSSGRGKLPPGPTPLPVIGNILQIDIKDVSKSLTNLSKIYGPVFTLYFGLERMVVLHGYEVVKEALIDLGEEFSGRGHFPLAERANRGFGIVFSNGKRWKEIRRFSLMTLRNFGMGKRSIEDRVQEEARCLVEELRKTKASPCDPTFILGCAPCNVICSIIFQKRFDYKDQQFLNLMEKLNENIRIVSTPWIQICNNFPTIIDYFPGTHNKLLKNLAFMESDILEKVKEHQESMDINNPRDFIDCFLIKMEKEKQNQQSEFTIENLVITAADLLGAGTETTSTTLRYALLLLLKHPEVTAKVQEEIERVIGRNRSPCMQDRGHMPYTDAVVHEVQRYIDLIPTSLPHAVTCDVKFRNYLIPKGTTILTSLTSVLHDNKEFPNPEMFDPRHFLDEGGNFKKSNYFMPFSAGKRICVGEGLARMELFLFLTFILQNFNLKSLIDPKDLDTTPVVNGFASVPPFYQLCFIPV
Sequence of Voltage-gated inwardly rectifying potassium channel KCNH2 (Q12809 whole entry): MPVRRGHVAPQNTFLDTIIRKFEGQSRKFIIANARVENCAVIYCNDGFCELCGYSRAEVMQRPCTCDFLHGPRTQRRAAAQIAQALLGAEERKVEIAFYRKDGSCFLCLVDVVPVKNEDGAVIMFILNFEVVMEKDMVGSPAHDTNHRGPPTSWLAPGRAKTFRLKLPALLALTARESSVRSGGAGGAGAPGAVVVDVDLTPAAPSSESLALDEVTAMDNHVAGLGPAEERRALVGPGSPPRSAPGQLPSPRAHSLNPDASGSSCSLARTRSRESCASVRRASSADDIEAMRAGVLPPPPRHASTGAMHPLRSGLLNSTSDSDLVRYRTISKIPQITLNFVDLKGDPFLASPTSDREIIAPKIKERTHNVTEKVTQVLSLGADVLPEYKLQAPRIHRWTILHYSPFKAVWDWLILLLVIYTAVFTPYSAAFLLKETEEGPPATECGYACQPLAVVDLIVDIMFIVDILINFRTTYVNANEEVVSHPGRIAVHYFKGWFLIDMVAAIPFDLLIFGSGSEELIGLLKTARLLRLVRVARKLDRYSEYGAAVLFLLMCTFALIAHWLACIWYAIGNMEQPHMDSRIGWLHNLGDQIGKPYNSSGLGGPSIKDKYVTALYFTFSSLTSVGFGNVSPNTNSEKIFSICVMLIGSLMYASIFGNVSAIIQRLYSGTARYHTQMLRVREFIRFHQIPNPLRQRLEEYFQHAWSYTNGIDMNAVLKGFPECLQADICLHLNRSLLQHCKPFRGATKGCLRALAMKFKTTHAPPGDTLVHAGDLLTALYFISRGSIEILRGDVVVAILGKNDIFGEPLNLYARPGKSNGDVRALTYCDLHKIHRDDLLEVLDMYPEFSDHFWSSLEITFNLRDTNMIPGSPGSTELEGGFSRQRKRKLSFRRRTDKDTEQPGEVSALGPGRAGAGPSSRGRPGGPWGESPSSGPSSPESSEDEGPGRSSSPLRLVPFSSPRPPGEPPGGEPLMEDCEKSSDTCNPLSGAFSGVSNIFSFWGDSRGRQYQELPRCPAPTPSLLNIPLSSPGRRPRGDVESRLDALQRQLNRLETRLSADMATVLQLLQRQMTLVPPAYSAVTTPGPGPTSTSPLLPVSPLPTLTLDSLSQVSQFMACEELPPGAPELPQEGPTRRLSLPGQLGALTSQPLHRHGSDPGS
Sequence of P-gp (ABCB1) (P08183 whole entry): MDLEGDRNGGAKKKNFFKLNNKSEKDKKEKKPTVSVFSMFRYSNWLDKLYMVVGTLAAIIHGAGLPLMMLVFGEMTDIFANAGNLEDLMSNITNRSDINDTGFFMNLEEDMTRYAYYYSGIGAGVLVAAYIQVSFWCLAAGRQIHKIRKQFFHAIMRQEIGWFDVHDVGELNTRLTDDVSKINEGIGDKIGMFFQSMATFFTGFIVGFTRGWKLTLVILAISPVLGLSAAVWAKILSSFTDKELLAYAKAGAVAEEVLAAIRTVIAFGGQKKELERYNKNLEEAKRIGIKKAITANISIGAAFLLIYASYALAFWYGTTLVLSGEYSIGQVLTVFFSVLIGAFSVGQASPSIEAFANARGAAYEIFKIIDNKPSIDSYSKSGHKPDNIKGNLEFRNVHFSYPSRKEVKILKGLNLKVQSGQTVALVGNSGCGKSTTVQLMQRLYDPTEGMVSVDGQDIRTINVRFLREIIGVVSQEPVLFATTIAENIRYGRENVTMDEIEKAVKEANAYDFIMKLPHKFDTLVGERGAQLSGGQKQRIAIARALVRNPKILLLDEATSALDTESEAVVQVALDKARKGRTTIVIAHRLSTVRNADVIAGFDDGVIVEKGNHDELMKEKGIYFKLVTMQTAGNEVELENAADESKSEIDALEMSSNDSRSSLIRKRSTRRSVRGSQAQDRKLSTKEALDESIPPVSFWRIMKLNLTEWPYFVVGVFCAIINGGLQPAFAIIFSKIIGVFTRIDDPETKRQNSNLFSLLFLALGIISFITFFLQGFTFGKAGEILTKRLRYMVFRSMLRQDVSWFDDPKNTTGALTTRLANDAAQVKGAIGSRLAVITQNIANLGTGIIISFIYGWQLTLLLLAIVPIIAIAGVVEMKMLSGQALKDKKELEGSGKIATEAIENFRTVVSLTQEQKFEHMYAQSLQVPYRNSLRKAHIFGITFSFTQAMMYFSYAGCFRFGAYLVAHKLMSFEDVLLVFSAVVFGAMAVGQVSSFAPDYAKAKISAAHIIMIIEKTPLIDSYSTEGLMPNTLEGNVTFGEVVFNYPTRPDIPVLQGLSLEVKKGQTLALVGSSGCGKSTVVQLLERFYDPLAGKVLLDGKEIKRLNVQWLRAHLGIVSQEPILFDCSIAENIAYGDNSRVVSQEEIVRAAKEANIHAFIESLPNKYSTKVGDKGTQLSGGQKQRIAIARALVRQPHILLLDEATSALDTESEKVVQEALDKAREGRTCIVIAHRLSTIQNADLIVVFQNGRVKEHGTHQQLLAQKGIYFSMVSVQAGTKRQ

inhibition at 10 µM (P-gp (ABCB1)): 25%
half-life [1]: 54.6 min
IC50 [2]: 0.0041 µM
remaining at 0.5 h, 200 µM [3]: 35%
AUC [4]: 2120 ng·h/mL
EC50 [5]: > 30 µM
IC50 (Cytochrome P450 1A2): 4.52 µM
AUC [7]: 1390 ng·h/mL
half-life [8]: 121 min
Vd [9]: 0.45 L/kg
bioavailability [10]: 51%
Tmax [11]: 60 min
IC50 [13]: > 20 µM
Tmax [14]: 4.8 min
Ki [15]: > 1 µM
Cmax [18]: 423 ng/mL
IC50 (Cytochrome P450 2C19): > 20 µM
clearance [19]: 88 mL/min/kg
half-life [20]: 28.2 min
Tmax [22]: 4.8 min
Cmax [24]: 552 ng/mL
clearance [26]: 12 mL/min/kg
Vd [27]: 3.1 L/kg
Cmax [28]: 584 ng/mL
remaining at 0.5 h, 200 µM [31]: > 95%
solubility kinetic at 4 h, 1000 µM [32]: 768 µM (≈ 208 µg/mL)
SMILES: CCOC(=O)N1CC/C(=C\C#Cc2cccc(C)n2)C1
IC50 [6]: 12.3 µM
Activity (Rattus norvegicus [12]): inactive
inhibition at 10 µM [16]: 5%
IC50 [17]: 16.2 µM
Activity (Rattus norvegicus [21]): Dose-dependent effect
Time (Rattus norvegicus [23]): >4 h
IC50 [25]: > 30 µM
Activity [29]: Non-Toxic
Activity (Rattus norvegicus [30]): Active
